Experimental data collected from several papers.
Compare with care: the assays were run in different laboratories.
Target: Mitogen-activated protein kinase 12 (MAPK12, Homo sapiens, UniProt P53778)
Residues used in one study (P53778 1-367): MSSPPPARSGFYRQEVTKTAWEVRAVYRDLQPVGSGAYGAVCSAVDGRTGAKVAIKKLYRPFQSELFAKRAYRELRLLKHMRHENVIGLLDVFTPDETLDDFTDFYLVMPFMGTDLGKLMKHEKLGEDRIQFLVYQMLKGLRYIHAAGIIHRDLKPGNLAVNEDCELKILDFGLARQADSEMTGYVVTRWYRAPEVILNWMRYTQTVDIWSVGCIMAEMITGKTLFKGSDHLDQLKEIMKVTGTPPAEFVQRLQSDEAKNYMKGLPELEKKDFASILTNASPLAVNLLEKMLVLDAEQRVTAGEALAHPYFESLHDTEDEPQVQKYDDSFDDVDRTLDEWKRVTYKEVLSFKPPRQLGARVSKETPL

| Compound | observed | mode | technique | concentration | measurement | value |
| --- | --- | --- | --- | --- | --- | --- |
| COc1cc2ncnc(Nc3ccc(Oc4ccccc4)c(C)c3C)c2cc1OC | enzyme activity | inhibitor |  | 1 µM | inhibition | 2% |
| CS(=O)(=O)c1cc(C2(NC(=O)c3cncc4c3cnn4-c3ccc(F)cc3)CC2)ccn1 | cell-free assay |  | competition with immobilised ligand | 1 µM | remaining binding | 100% |
| Nc1nc(Nc2ccccc2)sc1C(=O)c1c(F)cccc1F | enzyme activity | inhibitor |  | 10 µM | remaining activity | 77% |
| CC/C(=N\NC(=O)NCc1cccc(O)c1)c1ccc(O)c(C)c1O | enzyme activity | inhibitor |  | 0.1 µM | inhibition | -1.6% |
| COc1cc(Nc2cnc(C#N)c(O[C@H](C)CN(C)C)n2)ncc1-c1cnn(C)c1 | enzyme activity | inhibitor | radiometric | 10 µM | remaining activity | 109% |
| Cc1nccc(COC(=O)N2C[C@@H]3[C@@H](CNC(=O)c4ccc5[nH]nnc5c4)[C@@H]3C2)n1 | cell-free assay |  | competition with immobilised ligand | 1 µM | remaining binding | 79% |
| COc1cc(/C=C/C(=O)CC(=O)/C=C/c2ccc(O)c(OC)c2)ccc1O | enzyme activity | inhibitor |  | 1 µM | activity vs control | 101% |
| CC1CCCN1c1nccc(-c2cnn3ncccc23)n1 (stereo not shown) | binding |  |  | 1 µM | remaining binding | 90% |
| Cc1sc(C(=O)NC2COC2)cc1-n1cc(NC(=O)Nc2c(F)cccc2Cl)cn1 | enzyme activity | inhibitor |  | 10 µM | remaining activity | 90.5% |
| NS(=O)(=O)c1cc(NC(=O)Cc2ccccc2)ccc1Oc1cccc(Cl)c1 | cell-free assay |  | competition with immobilised ligand | 1 µM | remaining binding | 100% |
| FC(F)c1nc2ccccc2n1-c1nc(N2CCOCC2)nc(N2CCOCC2)n1 | enzyme activity | inhibitor |  | 10 µM | remaining activity | 92% |
| CC(C)(C)C(=O)c1sc(NC2CCCCC2)nc1N | enzyme activity | inhibitor |  | 10 µM | remaining activity | 89% |
| COc1cc(Cl)c(C(=O)N[C@@H](CN[C@H]2CC[C@@H](N)CC2)Cc2ccc(C#N)cc2)cc1-c1ccc(CN[C@H](C)c2ccc(C)cc2)o1 | enzyme activity | inhibitor |  | 1 µM | remaining activity | 109% |
| CCOC(=O)c1cc2cc(-c3cc(C(=O)NCc4ccc(C(=O)O)cc4)nn3C)ccc2[nH]1 | cell-free assay |  | competition with immobilised ligand | 0.1 µM | remaining binding | 77% |
| Oc1cccc(-c2nc(N3CCOCC3)c3oc4ncccc4c3n2)c1 | cell-free assay |  |  | 0.5 µM | remaining signal | 93.4% |
| CC(C)(C)c1nc2c(s1)c1nc(N)ncc1c1ccc(NS(=O)(=O)c3c(F)cccc3F)c(F)c12 | enzyme activity | inhibitor | radiometric | 1 µM | remaining activity | 100% |
| Cc1ccc(C(=O)Nc2ccc(CN3CCN(C)CC3)c(C(F)(F)F)c2)cc1C#Cc1cnc2cccnn12 | enzyme activity | inhibitor |  | 23.5 nM | remaining activity | 70% |
| O=C1NC(=O)c2cc(Nc3ccc(F)cc3)c(Nc3ccc(F)cc3)cc21 | cell-free assay |  |  | 0.5 µM | remaining signal | 93.6% |
| Cc1ccc(Nc2nccc(N(C)c3ccc4c(C)n(C)nc4c3)n2)cc1S(N)(=O)=O | enzyme activity | inhibitor |  | 0.3 µM | inhibition | -5% |
| Cn1nc(C(F)(F)F)cc1-c1cnc(N2CCc3cc(S(=O)(=O)Nc4c(F)cc(Cl)cc4F)cc(N4CCCC4=O)c32)nc1 | cell-free assay |  | competition with immobilised ligand | 1 µM | remaining binding | 83% |
| CC(C)(O)[C@H]1CC[C@H](Nc2ccc3ncc(-c4cccc(C(F)(F)F)c4)n3n2)CC1 | enzyme activity | inhibitor |  | 1 µM | remaining activity | 93.8% |
| N#CCCc1ccc2c(c1)-c1[nH]c3ccc([N+](=O)[O-])cc3c1CC(=O)N2 | cell-free assay |  |  | 0.5 µM | remaining signal | 98.9% |
| CC(=O)C1=C(C)N(c2cccc(C(F)(F)F)c2)C(=O)N[C@@H]1c1ccc(C#N)nc1 | cell-free assay |  | competition with immobilised ligand | 1 µM | remaining binding | 77.4% |
| CCN(CC)c1ccc(C2=NNC(=O)CC2C)cc1[N+](=O)[O-] (stereo not shown) | enzyme activity | inhibitor |  | 10 µM | remaining activity | 104% |
| C[C@H](c1ccc(F)cc1)N(Cc1cccc(C(=O)O)c1)C(=O)c1cnc2ccccc2c1 | cell-free assay |  | competition with immobilised ligand | 1 µM | remaining binding | 65% |
| CCN(CC)CCNC(=O)c1c(C)[nH]c(/C=C2\C(=O)Nc3ccc(F)cc32)c1C | enzyme activity | inhibitor |  | 10 µM | inhibition | -3% |
| Cc1c(NC(=O)c2cc(C(N)=O)nc3cc(F)ccc23)c(C(F)(F)F)nn1Cc1ccc(C(C)(C)C)cc1 | cell-free assay |  | competition with immobilised ligand | 1 µM | remaining binding | 56% |
| CCCS(=O)(=O)Nc1ccc(F)c(C(=O)c2c[nH]c3ncc(-c4ccc(Cl)cc4)cc23)c1F | enzyme activity | inhibitor |  | 1 µM | inhibition | < 10% |
